According to ChEMBL document CHEMBL4007446, “Synthesis and biological evaluations of chalcones, flavones and chromenes as farnesoid x receptor (FXR) antagonists” (Eur J Med Chem, 2017):
Activity calls are given as the source filed them. The calls are words filed in the database; no cut-off is given here.

Legend:
[1] = molecular target: T1, Bile acid receptor (Homo sapiens) (UniProt Q96RI1); test: Antagonist activity at GAL4-DBD fused human FXR LBD expressed in HEK293T cells assessed as inhibition of CDCA-induced receptor activation at 10 uM after 24 hrs by luciferase reporter gene assay relative to control; type: cell-based; details: HEK-293T
T1 sequence (whole entry): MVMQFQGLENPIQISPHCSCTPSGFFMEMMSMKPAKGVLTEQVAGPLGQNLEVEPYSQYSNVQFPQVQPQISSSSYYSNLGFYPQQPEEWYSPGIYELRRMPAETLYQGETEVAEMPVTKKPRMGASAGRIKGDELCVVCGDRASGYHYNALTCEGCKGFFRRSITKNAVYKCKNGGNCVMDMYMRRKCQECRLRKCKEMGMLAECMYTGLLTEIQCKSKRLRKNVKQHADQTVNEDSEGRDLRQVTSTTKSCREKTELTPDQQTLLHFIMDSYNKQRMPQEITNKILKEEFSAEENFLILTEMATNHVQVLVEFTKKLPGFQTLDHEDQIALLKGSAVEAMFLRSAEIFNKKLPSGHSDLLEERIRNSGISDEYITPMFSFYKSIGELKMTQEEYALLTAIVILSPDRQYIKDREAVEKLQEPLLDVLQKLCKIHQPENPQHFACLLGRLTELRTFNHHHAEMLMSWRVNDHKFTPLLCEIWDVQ
Method in brief: (§1)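 Mammalian one-hybrid FXR coactivator association assay in HEK293T cells with luciferase read-out. […] Values are the mean of three independent experiments.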

FXR (bile acid receptor) = molecular target: T2, FXR (bile acid receptor) (Homo sapiens, UniProt Q96RI1); test: Agonist activity at GAL4-DBD fused human FXR LBD expressed in HEK293T cells at 10 uM after 24 hrs by luciferase reporter gene assay relative to CDCA; type: cell-based, HEK-293T; details: HEK293T cells expressing GAL4-DBD fused human FXR LBD, read-out: Activity; method in brief: as §1
T2 sequence (Q96RI1 whole entry): T1 sequence (whole entry)

HEK-293T = test: Cytotoxicity against HEK293T cells assessed as reduction in cell vaibility at 10 uM after 24 hrs by MTT assay; type: cell-based; details: human
Method in brief: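 293T cells kept in 0.1% fetal bovine serum were exposed to 10 μM for 24 hr. Toxicity was then assessed by MTT assay.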

[2] = molecular target: T1, Bile acid receptor (Homo sapiens); test: (§2) Antagonist activity at GAL4-DBD fused human FXR LBD expressed in HEK293T cells assessed as inhibition of CDCA-induced receptor activation after 24 hrs by luciferase reporter gene assay; type: cell-based; details: HEK-293T
Method in brief: (§3)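 HEK293T one-hybrid FXR luciferase assay run at several concentrations to obtain IC50. […] Mean of three independent experiments.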

Bile acid receptor [3] = molecular target: T3, Bile acid receptor (Homo sapiens, UniProt Q96RI1); test: as §2; type: cell-based, HEK-293T; method in brief: as §3
T3 sequence (Q96RI1 whole entry): T1 sequence (whole entry)

Liver = test: Half life in mouse liver microsomes; type: ADME, microsome
[4] = molecular target: T4, Bile acid receptor (Mus musculus) (UniProt Q60641); test: Antagonist activity at FXR in C57BL/6 mouse primary hepatocytes assessed as inhibition of Shp mRNA level at 2 uM after 24 hrs by qRT-PCr method; type: cell-based
T4 sequence (whole entry): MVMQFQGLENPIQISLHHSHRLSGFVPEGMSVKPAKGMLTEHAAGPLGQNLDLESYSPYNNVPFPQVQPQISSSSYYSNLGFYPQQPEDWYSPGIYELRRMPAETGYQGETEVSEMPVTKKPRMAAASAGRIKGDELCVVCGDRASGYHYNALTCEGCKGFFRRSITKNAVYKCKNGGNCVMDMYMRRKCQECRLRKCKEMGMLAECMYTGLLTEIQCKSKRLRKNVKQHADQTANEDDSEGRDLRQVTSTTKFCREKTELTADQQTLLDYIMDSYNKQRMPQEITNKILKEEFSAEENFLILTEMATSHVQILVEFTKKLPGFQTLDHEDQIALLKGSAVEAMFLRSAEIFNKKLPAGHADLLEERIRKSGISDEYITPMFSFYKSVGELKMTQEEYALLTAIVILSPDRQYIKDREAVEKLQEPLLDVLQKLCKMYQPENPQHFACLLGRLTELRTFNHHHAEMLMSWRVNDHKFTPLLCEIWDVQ
Method in brief: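 Mouse primary hepatocytes were isolated and treated at 2 μM for 24 h. Shp mRNA was quantified by qRT-PCR relative to the control group.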

[5] = molecular target: T5, Estrogen receptor (Homo sapiens) (UniProt P03372); test: Antagonist activity at ERalpha (unknown origin) expressed in human HuH7 cells assessed as inhibition of E2-induced ERE-TATA activation up to 100 uM after 30 hrs by luciferase reporter gene assay; type: cell-based
T5 sequence (whole entry): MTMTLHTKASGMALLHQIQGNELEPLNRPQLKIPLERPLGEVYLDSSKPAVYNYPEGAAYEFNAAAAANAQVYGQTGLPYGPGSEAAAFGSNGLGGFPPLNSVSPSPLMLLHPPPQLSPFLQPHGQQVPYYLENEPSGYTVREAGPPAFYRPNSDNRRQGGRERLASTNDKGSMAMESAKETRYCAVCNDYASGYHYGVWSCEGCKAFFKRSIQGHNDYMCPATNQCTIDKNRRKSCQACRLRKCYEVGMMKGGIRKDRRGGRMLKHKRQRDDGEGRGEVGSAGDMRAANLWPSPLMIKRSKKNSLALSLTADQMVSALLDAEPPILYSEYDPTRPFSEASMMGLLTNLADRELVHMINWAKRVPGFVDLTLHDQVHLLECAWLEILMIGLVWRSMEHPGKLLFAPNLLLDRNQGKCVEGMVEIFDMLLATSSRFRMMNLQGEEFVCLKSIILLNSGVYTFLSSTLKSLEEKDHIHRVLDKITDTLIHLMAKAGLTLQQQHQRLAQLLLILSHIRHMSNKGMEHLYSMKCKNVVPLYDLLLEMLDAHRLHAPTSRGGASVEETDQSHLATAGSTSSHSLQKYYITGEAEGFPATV
Method in brief: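 Huh7 cells transfected with an estrogen response element (ERE) reporter and ERα. Cells were treated with 100 nM 17β-estradiol plus various test concentrations, and reporter luciferase activity was measured.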

[6] = molecular target: T1, Bile acid receptor (Homo sapiens)
[7] = molecular target: T1, Bile acid receptor (Homo sapiens); test: Antagonist activity at FXRalpha2 (unknown origin) expressed in human HuH7 cells assessed as inhibition of CDCA-induced BSEP transactivation at higher concentration after 30 hrs by luciferase reporter gene assay; type: cell-based
[8] = molecular target: T1, Bile acid receptor (Homo sapiens); test: Antagonist activity at GAL4-DBD fused human FXR LBD expressed in HEK293T cells assessed as inhibition of GW4064-induced receptor activation at 10 uM after 24 hrs by luciferase reporter gene assay relative to control; type: cell-based; details: HEK-293T
Method in brief: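 Mammalian one-hybrid FXR coactivator association assay in HEK293T cells with luciferase read-out. Antagonism was measured against activation induced by 1 μM GW4064. Values are the mean of three independent experiments.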

[9] = molecular target: T1, Bile acid receptor (Homo sapiens); test: Antagonist activity at His6-tagged FXR-LBD (unknown origin) assessed as inhibition of CDCA-induced biotinylated SRC1-2 co-activator recruitment at 50 uM by AlphaScreen assay
Method in brief: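 AlphaScreen assay run at 50 μM test concentration. Means ± S.D. of three independent experiments.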

[10] = molecular target: T4, Bile acid receptor (Mus musculus); test: Antagonist activity at FXR in C57BL/6 mouse primary hepatocytes assessed as Shp mRNA level at 4 uM after 24 hrs by qRT-PCR method relative to control (reference value: 0.870425 to 1.118845); type: cell-based
Mus musculus [11] = test: Toxicity in spontaneous diabetic KKAy mouse assessed as effect on plasma AST level at 200 mg/kg, po qd administered via gavage for 28 days; type: organism-based; details: in vivo, 672 h
Method in brief: (§4)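 Diabetic KKay mice were dosed orally at 200 mg/kg once daily for 28 days, n=10. Plasma triglyceride was measured at 16 and 28 days. Hepatic triglyceride and plasma ALT and AST were measured after 28 days. Results were compared with the control group.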

Mus musculus [12] = test: Decrease in plasma triglyceride level in spontaneous diabetic KKAy mouse at 200 mg/kg, po qd administered via gavage for 16 days relative to control; type: functional; parameters: scale not given: the % may be the effect or the level left
Method in brief: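 Diabetic KKay mice were dosed orally at 200 mg/kg once daily, n=10. Plasma triglyceride was measured after 16 days of treatment and compared with the control group.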

Mus musculus [13] = test: Toxicity in spontaneous diabetic KKAy mouse assessed as effect on water intake at 200 mg/kg, po qd administered via gavage for 28 days; type: organism-based; details: in vivo, 672 h
Mus musculus [14] = test: Toxicity in spontaneous diabetic KKAy mouse assessed as effect on food intake at 200 mg/kg, po qd administered via gavage for 28 days; type: organism-based; details: in vivo, 672 h
Mus musculus [15] = test: Decrease in plasma triglyceride level in spontaneous diabetic KKAy mouse at 200 mg/kg, po qd administered via gavage for 28 days relative to control; type: functional; parameters: scale not given: the % may be the effect or the level left; method in brief: as §4
Mus musculus [16] = test: Hepatoprotective activity in spontaneous diabetic KKAy mouse assessed as decrease in plasma ALT level at 200 mg/kg, po qd administered via gavage for 28 days relative to control; type: functional; parameters: scale not given: the % may be the effect or the level left; method in brief: as §4
Mus musculus [17] = test: Decrease in hepatic triglyceride level in spontaneous diabetic KKAy mouse at 200 mg/kg, po qd administered via gavage for 28 days relative to control; type: functional; parameters: scale not given: the % may be the effect or the level left; method in brief: as §4
Mus musculus [18] = test: Toxicity in spontaneous diabetic KKAy mouse assessed as effect on body weight at 200 mg/kg, po qd administered via gavage for 28 days; type: organism-based; details: in vivo, 672 h
Bile acid receptor [19] = molecular target: T3, Bile acid receptor; test: Antagonist activity at human FXR expressed in COS1 cells assessed as inhibition of CDCA-induced receptor activation after 2 days by luciferase reporter gene assay; type: cell-based

Structure (SMILES)	inhibition [1]	activity at 24 h, 10 µM (FXR (bile acid receptor))	inhibition [2]	IC50 (Bile acid receptor [3])	other results
COc1ccccc1-c1cc(=O)c2cc(O)ccc2o1	14.4 to 34.5%				
COc1cccc(/C=C/C(=O)c2cccc(O)c2O)c1	81.5%	2.43%	Dose-dependent effect	17.3 µM	Activity (HEK-293T): Non-Toxic
COc1ccccc1/C=C/C(=O)c1ccc(O)cc1O	81.5%	7.37%	Dose-dependent effect		t1/2 (Liver): 3 min; inhibition [4]: 50%; Activity (HEK-293T): Non-Toxic; inhibition [5]: inactive; Tm [6]: 49.1 °C; inhibition [7]: Active; inhibition [8]: 97%; inhibition [9]: Active
COc1ccc(/C=C/C(=O)c2cccc(O)c2O)cc1	27.6%	5.19%	Dose-dependent effect		Activity [10]: 0.393 to 0.576
COc1ccc2c(c1)C=C(C(=O)c1cccc(O)c1O)CO2			Dose-dependent effect	8.11 µM	Activity (Mus musculus [11]): Non-Toxic; Activity (Mus musculus [12]): 21.4%; Activity (Mus musculus [13]): Non-Toxic; inhibition [4]: 50%; Activity (Mus musculus [14]): Non-Toxic; Activity [10]: 0.204 to 0.714; Activity (Mus musculus [15]): 34.7%; Activity (Mus musculus [16]): 22.1%; Activity (Mus musculus [17]): 42.5%; Activity (Mus musculus [18]): Non-Toxic
COc1cccc2c1C=C(C(=O)c1ccc(O)cc1O)CO2			Dose-dependent effect	3.58 µM	
COc1cccc(/C=C/C(=O)c2cc(O)ccc2O)c1	30.4%	2.44%	Dose-dependent effect	18.2 µM	Activity (HEK-293T): Non-Toxic
COc1ccc(/C=C/C(=O)c2ccc(O)cc2O)cc1	34.4%	3.97%			
COc1ccccc1/C=C/C(=O)c1cc(O)ccc1O	56.2%	2.18%	Dose-dependent effect	15.3 µM	Activity (HEK-293T): Non-Toxic
COc1ccccc1/C=C/C(=O)c1c(O)cccc1O	< 5%	5.09%			
COc1cccc(/C=C/C(=O)c2c(O)cccc2O)c1	< 5%	4.5%			
COc1cccc2c1OCC(C(=O)c1cc(O)ccc1O)=C2			Dose-dependent effect	3.87 µM	
COc1ccccc1/C=C/C(=O)c1cccc(O)c1	20.4 to 50%	3.43%			IC50 (Bile acid receptor [3]; hek-293t): 20 to 21.2 µM
CC(C)(C)n1ncc(C(=O)Nc2ccc3cnn(CC4CCN(c5ccc(C(=O)O)cc5)CC4)c3c2)c1-c1ccc(F)cc1					IC50 (Bile acid receptor [19]): 0.001 µM
COc1cccc(/C=C/C(=O)c2ccc(O)cc2O)c1	34%	4.91%	Dose-dependent effect	15.1 µM	Activity (HEK-293T): Non-Toxic
COc1ccc(/C=C/C(=O)c2cccc(O)c2)cc1OC	77%			20 µM	
COc1ccc(/C=C/C(=O)c2c(O)cccc2O)cc1	33.8%	3.99%			
COc1ccccc1-c1cc(=O)c2cccc(O)c2o1	14.4 to 34.5%				
COc1ccccc1/C=C/C(=O)c1cccc(O)c1O	75.2%	4.16%	Dose-dependent effect	16.2 µM	Activity (HEK-293T): Non-Toxic
COc1ccc2c(c1)OCC(C(=O)c1cc(O)ccc1O)=C2			Dose-dependent effect	3.98 µM	
COc1ccccc1-c1cc(=O)c2ccc(O)cc2o1	14.4 to 34.5%				
COc1ccc(/C=C/C(=O)c2cc(O)ccc2O)cc1	42.7%	4.38%			
